# Laboratory results taken from ChEMBL document CHEMBL5058577, “EUbOPEN Chemogenomics Library 2 (Multiplex)” (2022).
# Test system: HEK-293T
# Experiment: Multiplex assay against HEK293T
# Type: toxicity, cell-based
# Conditions: human
# Outline: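 Tubulin, mitochondrial-mass and membrane-permeability phenotypes are per cents of healthy-nucleus cells. Cells were gated by CellPathfinder machine learning into Hoechst high-intensity objects or normal cells, normal cells into healthy, pyknosed or fragmented nuclei, and pyknosed cells into mitotic or apoptotic. Before that, live cells stained at seeding with Hoechst33342, BioTracker Green Microtubule Cytoskeleton Dye, MitoTracker Red and Annexin V Alexa Fluor 680 were imaged on a CQ1 microscope at 37°C and 5% CO2 after compound addition.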
# [1] = 12 h, 1 µM, compound concentration 1 uM, replicate 1
# [2] = 12 h, 1 µM, compound concentration 1 uM, replicate 2
# [3] = 12 h, 10 µM, compound concentration 10 uM, replicate 1
# [4] = 12 h, 10 µM, compound concentration 10 uM, replicate 2
# [5] = 24 h, 1 µM, compound concentration 1 uM, replicate 1
# [6] = 24 h, 1 µM, compound concentration 1 uM, replicate 2
# [7] = 24 h, 10 µM, compound concentration 10 uM, replicate 1
# [8] = 24 h, 10 µM, compound concentration 10 uM, replicate 2
# [9] = 48 h, 1 µM, compound concentration 1 uM, replicate 1
# [10] = 48 h, 1 µM, compound concentration 1 uM, replicate 2
# [11] = 48 h, 10 µM, compound concentration 10 uM, replicate 1
# [12] = 48 h, 10 µM, compound concentration 10 uM, replicate 2
smiles,measurement,setting,value
CC[C@@H](C)Nc1nc(C)nc2c(-c3ccc(OC)nc3C)c(C)nn12 [PEXACERFONT],Population Apoptotic (%),[1],33%
same,Population Fragmented Nuclei (%),[1],7%
same,Population Healthy Nuclei (%),[1],79%
same,Population Hoechst High Intensity Objects (%),[1],6%
same,Population Membrane Permeable-Phenotype (%),[1],0%
same,Population Mitochondria Different-Phenotype (%),[1],45%
same,Population Mitotic Cells (%),[1],66%
same,Population Normal (%),[1],93%
same,Population Pyknosed Nuclei (%),[1],13%
same,Population Tubulin-Different-Phenotype (%),[1],34%
same,Total Cell Count,[1],399
same,Population Apoptotic (%),[2],47%
same,Population Fragmented Nuclei (%),[2],5%
same,Population Healthy Nuclei (%),[2],82%
same,Population Hoechst High Intensity Objects (%),[2],8%
same,Population Mitochondria Different-Phenotype (%),[2],61%
same,Population Mitotic Cells (%),[2],52%
same,Population Normal (%),[2],91%
same,Population Pyknosed Nuclei (%),[2],11%
same,Population Tubulin-Different-Phenotype (%),[2],31%
same,Total Cell Count,[2],314
same,Population Apoptotic (%),[3],38%
same,Population Fragmented Nuclei (%),[3],6%
same,Population Healthy Nuclei (%),[3],75%
same,Population Hoechst High Intensity Objects (%),[3],8%
same,Population Membrane Permeable-Phenotype (%),[3],0%
same,Population Mitochondria Different-Phenotype (%),[3],59%
same,Population Mitotic Cells (%),[3],61%
same,Population Normal (%),[3],91%
same,Population Pyknosed Nuclei (%),[3],17%
same,Population Tubulin-Different-Phenotype (%),[3],54%
same,Total Cell Count,[3],451
same,Population Apoptotic (%),[4],41%
same,Population Fragmented Nuclei (%),[4],9%
same,Population Healthy Nuclei (%),[4],74%
same,Population Hoechst High Intensity Objects (%),[4],11%
same,Population Membrane Permeable-Phenotype (%),[4],1%
same,Population Mitochondria Different-Phenotype (%),[4],75%
same,Population Mitotic Cells (%),[4],58%
same,Population Normal (%),[4],88%
same,Population Pyknosed Nuclei (%),[4],16%
same,Population Tubulin-Different-Phenotype (%),[4],55%
same,Total Cell Count,[4],321
same,Population Apoptotic (%),[5],24%
same,Population Fragmented Nuclei (%),[5],8%
same,Population Healthy Nuclei (%),[5],79%
same,Population Hoechst High Intensity Objects (%),[5],3%
same,Population Membrane Permeable-Phenotype (%),[5],0%
same,Population Mitochondria Different-Phenotype (%),[5],26%
same,Population Mitotic Cells (%),[5],75%
same,Population Normal (%),[5],96%
same,Population Pyknosed Nuclei (%),[5],11%
same,Population Tubulin-Different-Phenotype (%),[5],21%
same,Total Cell Count,[5],508
same,Population Apoptotic (%),[6],45%
same,Population Fragmented Nuclei (%),[6],13%
same,Population Healthy Nuclei (%),[6],76%
same,Population Hoechst High Intensity Objects (%),[6],7%
same,Population Mitochondria Different-Phenotype (%),[6],34%
same,Population Mitotic Cells (%),[6],54%
same,Population Normal (%),[6],92%
same,Population Pyknosed Nuclei (%),[6],9%
same,Population Tubulin-Different-Phenotype (%),[6],15%
same,Total Cell Count,[6],387
same,Population Apoptotic (%),[7],37%
same,Population Fragmented Nuclei (%),[7],6%
same,Population Healthy Nuclei (%),[7],79%
same,Population Hoechst High Intensity Objects (%),[7],7%
same,Population Membrane Permeable-Phenotype (%),[7],1%
same,Population Mitochondria Different-Phenotype (%),[7],46%
same,Population Mitotic Cells (%),[7],62%
same,Population Normal (%),[7],92%
same,Population Pyknosed Nuclei (%),[7],14%
same,Population Tubulin-Different-Phenotype (%),[7],52%
same,Total Cell Count,[7],612
same,Population Apoptotic (%),[8],33%
same,Population Fragmented Nuclei (%),[8],7%
same,Population Healthy Nuclei (%),[8],78%
same,Population Hoechst High Intensity Objects (%),[8],13%
same,Population Membrane Permeable-Phenotype (%),[8],0%
same,Population Mitochondria Different-Phenotype (%),[8],70%
same,Population Mitotic Cells (%),[8],66%
same,Population Normal (%),[8],86%
same,Population Tubulin-Different-Phenotype (%),[8],48%
same,Total Cell Count,[8],371
same,Population Apoptotic (%),[9],26%
same,Population Fragmented Nuclei (%),[9],12%
same,Population Healthy Nuclei (%),[9],80%
same,Population Hoechst High Intensity Objects (%),[9],2%
same,Population Membrane Permeable-Phenotype (%),[9],0%
same,Population Mitochondria Different-Phenotype (%),[9],22%
same,Population Mitotic Cells (%),[9],73%
same,Population Normal (%),[9],97%
same,Population Pyknosed Nuclei (%),[9],7%
same,Population Tubulin-Different-Phenotype (%),[9],20%
same,Total Cell Count,[9],816
same,Population Apoptotic (%),[10],41%
same,Population Fragmented Nuclei (%),[10],10%
same,Population Membrane Permeable-Phenotype (%),[10],1%
same,Population Mitochondria Different-Phenotype (%),[10],27%
same,Population Mitotic Cells (%),[10],58%
same,Population Pyknosed Nuclei (%),[10],9%
same,Population Tubulin-Different-Phenotype (%),[10],19%
same,Total Cell Count,[10],520
same,Population Apoptotic (%),[11],40%
same,Population Fragmented Nuclei (%),[11],13%
same,Population Healthy Nuclei (%),[11],77%
same,Population Hoechst High Intensity Objects (%),[11],7%
same,Population Membrane Permeable-Phenotype (%),[11],1%
same,Population Mitochondria Different-Phenotype (%),[11],45%
same,Population Mitotic Cells (%),[11],59%
same,Population Normal (%),[11],92%
same,Population Pyknosed Nuclei (%),[11],9%
same,Population Tubulin-Different-Phenotype (%),[11],38%
same,Total Cell Count,[11],692
same,Population Fragmented Nuclei (%),[12],10%
same,Population Healthy Nuclei (%),[12],72%
same,Population Hoechst High Intensity Objects (%),[12],18%
same,Population Membrane Permeable-Phenotype (%),[12],0%
same,Population Mitochondria Different-Phenotype (%),[12],53%
same,Population Mitotic Cells (%),[12],60%
same,Population Normal (%),[12],81%
same,Population Pyknosed Nuclei (%),[12],17%
same,Population Tubulin-Different-Phenotype (%),[12],36%
same,Total Cell Count,[12],390
